# Compounds with a hit are over-represented: about 3.1% of the library has one in this group of screens.
# hERG protect = hERG (human) protection from proarrhythmic block; CHO-hERG, FluxOR thallium flux, dofetilide IC70 present; activation (rescue from dofetilide block), less the hit threshold, % at 10 µM; actives 0.51% (n = 310,000); AID 1511;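 active means activation above the mean of controls blocked by dofetilide plus 5 SD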;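 further: thallium influx through hERG after potassium depolarization seen as dye fluorescence rise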
# Target sequence (Q12809 whole entry, looked up): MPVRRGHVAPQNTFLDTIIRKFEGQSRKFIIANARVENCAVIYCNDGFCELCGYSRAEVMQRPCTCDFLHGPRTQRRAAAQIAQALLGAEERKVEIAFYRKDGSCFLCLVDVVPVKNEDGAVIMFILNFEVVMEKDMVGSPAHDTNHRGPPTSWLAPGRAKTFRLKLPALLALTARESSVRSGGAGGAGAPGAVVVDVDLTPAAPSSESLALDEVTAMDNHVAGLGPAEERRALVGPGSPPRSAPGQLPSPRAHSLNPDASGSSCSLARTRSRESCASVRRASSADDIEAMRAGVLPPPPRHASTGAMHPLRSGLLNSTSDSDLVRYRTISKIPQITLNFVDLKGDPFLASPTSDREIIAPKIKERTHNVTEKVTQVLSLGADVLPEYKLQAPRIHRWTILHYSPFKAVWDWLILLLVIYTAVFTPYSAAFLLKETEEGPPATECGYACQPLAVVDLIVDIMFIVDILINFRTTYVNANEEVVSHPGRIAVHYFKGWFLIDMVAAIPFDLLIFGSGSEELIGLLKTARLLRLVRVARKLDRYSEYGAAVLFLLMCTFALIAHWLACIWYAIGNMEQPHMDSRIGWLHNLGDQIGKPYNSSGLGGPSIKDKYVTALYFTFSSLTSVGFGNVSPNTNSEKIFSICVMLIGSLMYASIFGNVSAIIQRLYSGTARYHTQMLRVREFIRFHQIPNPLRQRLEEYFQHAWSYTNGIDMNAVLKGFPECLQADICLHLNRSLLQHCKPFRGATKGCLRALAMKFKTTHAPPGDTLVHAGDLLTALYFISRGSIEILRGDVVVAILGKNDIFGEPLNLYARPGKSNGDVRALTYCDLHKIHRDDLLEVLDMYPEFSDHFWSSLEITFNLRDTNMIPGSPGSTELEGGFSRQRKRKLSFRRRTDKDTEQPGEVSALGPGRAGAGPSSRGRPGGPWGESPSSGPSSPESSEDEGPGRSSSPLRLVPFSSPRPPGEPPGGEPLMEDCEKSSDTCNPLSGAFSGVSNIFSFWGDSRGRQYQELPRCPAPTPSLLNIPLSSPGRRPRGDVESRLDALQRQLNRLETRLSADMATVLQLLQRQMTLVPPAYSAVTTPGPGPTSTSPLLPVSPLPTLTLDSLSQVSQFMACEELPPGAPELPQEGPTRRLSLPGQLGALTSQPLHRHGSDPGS
# KCNK9 block = inhibitors of human KCNK9 two-pore domain potassium channel; B-score at 10 µM; HEK293 KCNK9, FluxOR thallium flux fluorescence; active compounds read low; actives 1.2% (n = 310,000); Q9NPC2;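 active means ratio B-score over 3 SD below the library mean, with starting fluorescence within 5 SD of its mean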;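 further: negative B-score means less thallium flux so channel inhibition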
# KCNK3 block = human KCNK3 channel inhibition, primary screen | CHO-KCNK3 thallium flux, FluxOR fluorescence; active compounds read low | B-score at 10 µM | actives 0.84% (n = 340,000);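 active means B-score under library mean minus 4 SD, starting fluorescence ratio at most library mean plus 5 SD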;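 further: more negative B-score means stronger inhibition of thallium flux through KCNK3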
# KCNQ1 block = blocks the human KCNQ1 potassium channel; P51787; CHO-K1 KCNQ1, FluxOR thallium flux fluorescence; active compounds read high; B-score at 10 µM; actives 1.3% (n = 310,000);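 active means compounds whose thallium flux B-score, printed positive for inhibition, exceeds three library SD while starting fluorescence stays within three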;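 further: channel opened by potassium depolarization with thallium stimulus after 20 min compound exposure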
# KCNQ1 pot = potentiators or activators of human KCNQ1 potassium channel; P51787; CHO-K1 KCNQ1, thallium flux FluxOR fluorescence; active compounds read high; B-score at 10 µM; actives 0.35% (n = 310,000); AID 2648;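 active means fluorescence ratio B-score, a plate-corrected score, at least three library SD, with initial intensity B-score within 5 SD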
#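 System: Stable KCNQ1 CHO-K1 line | Incubation: 90 min dye loading and 20 min compound exposure, both at room temperature | Measure: Ratio B score | Medium: Assay buffer for compound exposure, DMSO matched across wells | Compound dosing: Single-concentration screen | Probe or stimulus: K+/Tl+ depolarizing stimulus | Measured by: Kinetic FluxOR fluorescence, 10 s baseline plus 110 s post-stimulus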
# KCNQ1 block val = human KCNQ1 channel inhibition, validation assay; shares compounds with KCNQ1 block; KCNQ1 cell line, FluxOR thallium flux fluorescence; inhibition, % at 10 µM; actives 93% (n = 1,600); AID 588353;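 active means primary screen active, with duplicate mean exceeding buffer control mean plus 3 SD of buffer wells, cut at about 28% in these data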;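 further: 0% = buffer control ratio and 100% = XE991 inhibitor control ratio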
# CHO Tl flux = KCNQ1 inhibitor counter-screen hit in parental CHO cells | AID 588366 | parental CHO-K1, FluxOR thallium flux fluorescence ratio; active compounds read low; zero means no signal rise above baseline | shares compounds with KCNQ1 block | fluorescence ratio (Tl flux) at 10 µM | actives 21% (n = 1,600);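 active means mean of duplicate thallium-flux fluorescence ratios in parental host cells more than 5 SD below the buffer control mean, cut at about 0.38 in these data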;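 further: ratio is peak minus minimum fluorescence divided by baseline fluorescence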
# KCNQ1 ephys val = human KCNQ1 inhibition validated by electrophysiology | AID 624120 | calls only at 10 µM | shares compounds with KCNQ1 block | actives 20% (n = 490) | KCNQ1-CHO cells, automated patch clamp current;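 active means KCNQ1 current drop exceeding 3 SD of negative control wells, seen in both duplicate runs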;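 further: steady state current during a 2 s step from -80 to +40 mV; negative values mean current inhibition and positive values mean potentiation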
# KCNQ2 inh = KCNQ1 inhibitor that also blocks rat KCNQ2 channel; inhibition, % at 10 µM; shares compounds with KCNQ1 block; KCNQ2 cells, FluxOR thallium flux fluorescence; AID 651746; actives 71% (n = 1,600);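 active means mean percent inhibition of the KCNQ2 thallium signal more than 5 SD above the buffer-only control wells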;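 further: KCNQ2 expressed in CHO cells; 0% = buffer control wells and 100% = XE-991 inhibitor control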
# KCNQ1 KCNE1 spec = KCNQ1 inhibitor that also blocks human KCNQ1/KCNE1 channel; shares compounds with KCNQ1 block; KCNQ1/KCNE1 cells, FluxOR thallium flux fluorescence; inhibition, % at 10 µM; actives 77% (n = 1,600); AID 652147;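 active means mean percent inhibition of duplicate wells above the buffer-only control mean plus 3 SD of those controls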;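 further: 0% = buffer only wells and 100% = XE-991 inhibitor control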
# Starred values were filed as active, the others as inactive; i = inactive; / = not tested or not shown; + = active, no number.
SMILES,hERG protect,KCNK9 block,KCNK3 block,KCNQ1 block,KCNQ1 pot,KCNQ1 block val,CHO Tl flux,KCNQ2 inh,KCNQ1 KCNE1 spec,others
Cc1nonc1NC(=O)CSc1nnc(-c2ccoc2C)n1-c1cccc(Cl)c1,-13,i,i,7*,i,34*,0.43,70%*,68%*,
COc1cccc(N/C=C/C(=O)c2ccc(OC)c(OC)c2)c1,-2,i,i,i,i,/,/,/,/,
Cc1cc(=O)[nH]c(SCC(=O)/C=C2\N(C)c3ccccc3C2(C)C)n1,-22,i,i,11*,i,106*,0.48,88%*,79%*,KCNQ1 ephys val=i
COc1ccc(/C=N/NC(=O)c2cc3c(ccc4ccccc43)o2)c(OC)c1,-23,i,i,18*,i,82*,0.43,64%*,170%*,
O=C(CSc1nc2ccccc2n1Cc1ccccc1)N/N=C/c1ccco1,-15,i,i,i,i,/,/,/,/,
CCc1ccc(CCC(=O)N2CCN(S(=O)(=O)c3sc(C(=O)O)c(C)c3C(=O)O)CC2)cc1,/,/,i,/,/,/,/,/,/,
Cc1cccc(NC(=O)C(C)C(=O)c2ccccc2)c1 (configuration not stated),-8,i,i,i,i,/,/,/,/,
C=CCSc1nc2c(c(C3CC=CCC3)c1C#N)CCC2 (configuration not stated),-3,-7.7*,i,6*,i,88*,0.46,101%*,143%*,KCNQ1 ephys val=i
O=S(=O)(c1ccccc1)c1nc(Nc2cccc(O)c2)sc1Cl,-34,i,i,7*,i,94*,0.38,78%*,44%*,KCNQ1 ephys val=i
O=C1CC(C(=O)N2CCN(c3ccccc3)CC2)CN1Cc1ccccc1 (configuration not stated),/,/,i,/,/,/,/,/,/,
C#CCOn1c(-n2nc(C)cc2C)nc2ccccc2c1=O,-5,i,i,i,i,/,/,/,/,
Nc1ccc(-c2c3ccc(=O)cc-3oc3cc(O)ccc23)cc1C(=O)O,-52,i,i,24*,i,+,0.0075*,i,i,
COc1ccc(Nc2nc(-c3ccccc3)nc3ccccc23)c(OC)c1,-8,i,i,11*,i,+,0.41,108%*,i,KCNQ1 ephys val=i
CCCN(CC(=O)Nc1ccc(NC(C)=O)cc1)CC(=O)Nc1ccc(F)c(F)c1F,-16,i,i,i,i,/,/,/,/,
Cn1nc(C(=O)OCC(=O)Nc2cccc(S(=O)(=O)N3CCCC3)c2)c2ccccc2c1=O,-10,i,i,i,i,/,/,/,/,
O=C(CSc1nnc2n1CCCN2C(=S)Nc1ccc(Cl)cc1)c1ccccc1,-20,i,i,9*,i,102*,0.53,i,70%*,KCNQ1 ephys val=i
Cc1csc(=O)n1CCC(=O)OCC(=O)N(CC(C)C)c1c(N)n(Cc2ccccc2)c(=O)[nH]c1=O,-14,i,i,i,i,/,/,/,/,
CC(C(=O)NCc1ccccc1)N1C(=O)c2ccccc2C1=O (configuration not stated),-6,i,i,7*,i,28*,0.44,i,i,
Cc1ccc(S(=O)(=O)Nc2ccc(SC(F)F)cc2)c(C)c1,-10,i,i,6*,i,26*,0.45,i,136%*,
Fc1cccc(NC(=S)NC2CCCCCCC2)c1,-7,i,i,8*,i,105*,0.47,75%*,88%*,KCNQ1 ephys val=+
O=C(NCCC1=CCCCC1)C1CC(=O)N(Cc2ccccc2)C1 (configuration not stated),-12,i,i,i,i,/,/,/,/,
COc1cccc(NC(=O)c2cc3ccccc3cc2OC)c1,0,i,i,i,i,/,/,/,/,
CCc1ccc(N(CC(=O)Nc2nc3ccc(C)cc3s2)S(=O)(=O)c2c(C)noc2C)cc1,-5,i,i,9*,i,71*,0.42,73%*,138%*,
O=C(CN1CCCC1)N1c2ccccc2Sc2ccc(C(F)(F)F)cc21,-11,i,i,i,i,/,/,/,/,
O=S(=O)(Nc1cc(S(=O)(=O)N2CCOCC2)ccc1NCC1CCCO1)c1ccccc1 (configuration not stated),/,/,i,/,/,/,/,/,/,
SMILES,hERG protect,KCNK9 block,KCNK3 block,KCNQ1 block,KCNQ1 pot,KCNQ1 block val,CHO Tl flux,KCNQ2 inh,KCNQ1 KCNE1 spec,others
Cc1cc(C)c(-c2cc(NC(=O)COC(=O)c3ccc(NC(=O)CC#N)cc3)n(-c3ccccc3)n2)cc1C,-9,i,i,6*,i,156*,0.47,64%*,137%*,KCNQ1 ephys val=i
COc1ccc(Cl)cc1C(=O)NNC(=O)c1cccs1,/,/,i,/,/,/,/,/,/,
Cc1ccc(C)c(NC(=O)c2cc(-c3cccnc3)nc3ccccc23)c1,-5,i,i,7*,i,62*,0.47,97%*,44%*,
Cc1ccc(NC2=CC(=O)CC(c3ccco3)C2)c(N)c1 (configuration not stated),-9,i,i,i,i,/,/,/,/,
c1ccc2c(c1)nc(N1CCCCC1)c1ccccc12,-4,i,i,i,i,/,/,/,/,
COc1cccc(OCC(=O)Nc2c3c(nn2-c2ccc(F)cc2)CS(=O)(=O)C3)c1,-10,i,i,i,i,/,/,/,/,
O=S(=O)(NCCSCc1ccc(Cl)cc1Cl)c1ccc2c(c1)OCCO2,-1,i,-9.1*,7*,i,129*,0.43,96%*,144%*,KCNQ1 ephys val=i
O=C(c1cccc(S(=O)(=O)N2CCN(c3ccc(F)cc3)CC2)c1)N1CCCC(C(F)(F)F)C1 (configuration not stated),-14,i,i,6*,i,94*,0.48,89%*,64%*,KCNQ1 ephys val=i
Cc1cccc(N(CC(=O)NC(C)(C)C)C(=O)CCC(=O)Nc2ccccn2)c1,-10,i,i,i,i,/,/,/,/,
CC(Nc1ccc(Cl)cc1)c1cc(Cl)ccc1O (configuration not stated),-7,i,i,6*,i,124*,0.48,i,152%*,

# Source: PubChem BioAssay (Johns Hopkins Ion Channel Center)
